Each block holds one compound with its values, some of them ahead of it. Active and inactive are the calls of the source.
Columns and labels:
[1] = system: Blood; assay: Biodistribution in Sprague-Dawley rat blood at 10 mg/kg, po after 0.167 hrs; settings: in vivo
[2] = Cmax in Sprague-Dawley rat at 30 mg/kg, po; format: ADME, organism-based; set-up: dose 30 mg/kg, route oral; settings: in vivo
Method in brief: (§1)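 Male Sprague-Dawley rats fasted about 16 h, then dosed by oral gavage at 30 mg/kg as a suspension in 2% Tween-80/0.5% methylcellulose in water. Plasma sampled at 0–6 h (n = 2–3 per time point) and stabilized with acetic acid and KF. Samples acidified, extracted into n-butanol, and analysed by LC-MS.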

[3] = system: Plasma; assay: Biodistribution in Sprague-Dawley rat plasma at 30 mg/kg, po after 0.5 hrs; format: ADME, organism-based; set-up: dose 30 mg/kg, route oral; settings: in vivo
Method in brief: (§2)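 Male Sprague-Dawley rats given [14C]-labelled compound by oral gavage (parent at 30 mg/kg, prodrug at 10 mg/kg). Blood, plasma and brain taken at 0.167, 0.5, 1, 4, 8 and 24 h (n = 3 rats/time point). Total radioactivity measured in each matrix. Metabolite profiles from HPLC with in-line radioactivity detection.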

[4] = Half life in Sprague-Dawley rat at 30 mg/kg, po; format: ADME, organism-based; set-up: dose 30 mg/kg, route oral; settings: in vivo
Method in brief: as §1

[5] = Tmax in Sprague-Dawley rat at 30 mg/kg, po; format: ADME, organism-based; set-up: dose 30 mg/kg, route oral; settings: in vivo
Method in brief: as §1

[6] = system: Brain; assay: Biodistribution in Sprague-Dawley rat brain at 30 mg/kg, po after 0.167 hrs; format: ADME, organism-based; set-up: dose 30 mg/kg, route oral; settings: in vivo
Method in brief: as §2

[7] = AUC (0 to 4 hrs) in Sprague-Dawley rat at 30 mg/kg, po; format: ADME, organism-based; set-up: time < 4 hr, dose 30 mg/kg, route oral; settings: plasma
Method in brief: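 Male Sprague-Dawley rats given a single oral gavage dose, suspended in 2% Tween-80/0.5% methylcellulose in sterile water at 1 mL/kg. Plasma sampled at 0, 0.25, 0.5, 1, 2, 4 and 6 h; n = 2 at 0, 2, 4, 6 h and n = 3 at 0.25, 0.5, 1 h. Samples were stabilized with acetic acid/KF, acidified, extracted into n-butanol and quantified by LC/MS.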

[8] = AUC (0 to last) in Sprague-Dawley rat at 30 mg/kg, po; settings: plasma
[9] = species: Rattus norvegicus; assay: Antinociceptive activity in Sprague-Dawley rat assessed as reversal of PGE2-induced thermal hypersensitivity after 0.5 hrs; format: functional
Method in brief: (§3)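 Male Sprague-Dawley rats (200-250 g) fasted ~16 h and dosed orally in 2% Tween-80/0.5% methylcellulose (1 mL/kg) 0.5-48 h before intradermal PGE2 (0.1 mg in 50 µL). Tail-withdrawal latency was read 30 min later in water at 34-58 °C, with a 20 s cutoff. T10 from each rat's temperature-effect curve; within-subjects repeated-measures ANOVA, p < 0.05.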

[10] = target: T1, Glycine receptor subunit alpha-1 (Rattus norvegicus) (UniProt P07727); assay: Displacement of [3H]glycine from rat brain strychnine sensitive glycine receptor at 100 uM
T1 sequence (whole entry): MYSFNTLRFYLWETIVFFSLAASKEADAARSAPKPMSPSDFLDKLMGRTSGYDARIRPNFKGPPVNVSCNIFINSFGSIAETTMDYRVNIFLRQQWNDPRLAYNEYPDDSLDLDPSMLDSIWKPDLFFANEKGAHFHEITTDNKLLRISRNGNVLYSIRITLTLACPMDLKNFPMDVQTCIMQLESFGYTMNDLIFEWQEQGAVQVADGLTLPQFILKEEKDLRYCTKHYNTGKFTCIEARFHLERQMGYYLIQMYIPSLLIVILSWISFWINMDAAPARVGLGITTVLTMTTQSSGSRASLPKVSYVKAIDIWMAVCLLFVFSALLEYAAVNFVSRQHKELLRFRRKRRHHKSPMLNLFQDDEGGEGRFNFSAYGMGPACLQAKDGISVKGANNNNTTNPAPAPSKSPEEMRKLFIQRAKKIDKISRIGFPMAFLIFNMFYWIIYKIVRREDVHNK
Method in brief: (§4)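 Inhibition of radioligand binding at 100 µM. [3H]glycine with rat whole-brain membranes, [3H]kainate with rat frontal cortex membranes, and [3H]AMPA with rat forebrain membranes.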

[11] = system: Plasma; assay: Biodistribution in Sprague-Dawley rat plasma at 10 mg/kg, po after 0.167 hrs; settings: in vivo
[12] = system: Rattus norvegicus; assay: Antinociceptive activity in Sprague-Dawley rat assessed as reversal of PGE2-induced thermal hypersensitivity at 100 mg/kg after 0.5 hrs; format: functional, organism-based; set-up: dose 100 mg/kg
Method in brief: as §3

[13] = species: Rattus norvegicus; assay: Displacement of [3H]kainic acid from kainate receptor in rat frontal cortex at 100 uM; format: tissue-based
Method in brief: as §4

[14] = system: Brain; assay: Biodistribution in Sprague-Dawley rat brain at 30 mg/kg, po after 0.5 hrs; format: ADME, organism-based; set-up: dose 30 mg/kg, route oral; settings: in vivo
Method in brief: as §2

[15] = target: Glutamate NMDA receptor; assay: Displacement of [3H]CGP-39653 from rat brain NMDA receptor
Method in brief: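 Competitive displacement of [3H]CGP-39653 at the NMDA recognition site, using rat whole-brain membranes.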

[16] = species: Rattus norvegicus; assay: Displacement of [3H]AMPA from AMPA receptor in rat forebrain membrane at 100 uM; format: cell membranes
Method in brief: as §4

[17] = system: Blood; assay: Biodistribution in Sprague-Dawley rat blood at 30 mg/kg, po after 0.5 hrs; format: ADME, organism-based; set-up: dose 30 mg/kg, route oral; settings: in vivo
Method in brief: as §2

[18] = Chemical stability in simulated gastric fluid after 4 hrs; format: physicochemical; settings: read-out: Stability
Method in brief: (§5)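 Compound at 0.01 mg/mL final in a 9:1 mix of aqueous buffer (pH 1.0, 4.5, 6.6 or 7.4) or simulated gastric fluid with acetonitrile, held at 37 °C in the autosampler. Injected every 4 h over 24 h onto C8 HPLC. Percent remaining from peak area at 304 nm, corrected by internal standard; products confirmed by LC/MS (-ESI).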

[19] = Chemical stability at pH 6.6 after 4 hrs; format: physicochemical; settings: buffer, read-out: Stability
Method in brief: as §5

[20] = Chemical stability at pH 1 after 4 hrs; format: physicochemical; settings: buffer, read-out: Stability
Method in brief: as §5

[21] = Chemical stability at pH 7.4 after 4 hrs; format: physicochemical; settings: buffer, read-out: Stability
Method in brief: as §5

[22] = Chemical stability at pH 4.5 after 4 hrs; format: physicochemical; settings: buffer, read-out: Stability
Method in brief: as §5

[23] = species: Rattus norvegicus; assay: Tmax in Sprague-Dawley rat plasma assessed as formation of benzoic acid [2-(8,9-dioxo-2,6-diaza-bicyclo[5.2.0]non-1(7)-en-2-yl)-ethyl]-hydroxy-phosphinoyloxymethyl ester; format: ADME; settings: in vitro
Method in brief: (§6)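 Dissolved at 0.05 mg/mL in rat plasma and incubated at 37 °C for 0–24 h. Samples quenched with acetonitrile and centrifuged; supernatant diluted and run on HPLC. Parent and conversion products quantified by peak area at 304 nm, corrected by internal standard, and confirmed by LC/MS. Kinetics fitted to a two-step first-order model.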

[24] = Half life in simulated intestinal fluid assessed as formation of perzinfotel; format: physicochemical; settings: simulated gi fluid
Method in brief: (§7)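 Compound at a final 0.01 mg/mL in 9:1 pH 8.5 buffer or simulated intestinal fluid:acetonitrile, 37 °C. HPLC injections every 4 h over 24 h, with peak area at 304 nm corrected by internal standard and identities confirmed by LC/MS. Conversion kinetics fitted to a two-step first-order model to give rate constants, half-lives and Tmax of the hemiester.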

[25] = species: Rattus norvegicus; assay: Half life in Sprague-Dawley rat plasma assessed as formation of perzinfotel; format: ADME
Method in brief: as §6

[26] = Tmax in pH 8.5 buffer assessed as formation of benzoic acid [2-(8,9-dioxo-2,6-diaza-bicyclo[5.2.0]non-1(7)-en-2-yl)-ethyl]-hydroxy-phosphinoyloxymethyl ester; format: physicochemical
Method in brief: as §7

[27] = Tmax in simulated intestinal fluid assessed as formation of benzoic acid [2-(8,9-dioxo-2,6-diaza-bicyclo[5.2.0]non-1(7)-en-2-yl)-ethyl]-hydroxy-phosphinoyloxymethyl ester; format: physicochemical; settings: simulated gi fluid
Method in brief: as §7

[28] = Half life in pH 8.5 buffer assessed as formation of perzinfotel; format: physicochemical
Method in brief: as §7

Drug uptake [1]: 88%
Cmax [2]: 218 ng/mL
Drug uptake [3]: 98%
half-life [4]: 1.3 h
Tmax [5]: 0.5 h
Drug uptake [6]: 88%
AUC(0-t) at 4 h [7]: 342 ng·h/mL
AUC(0-last) [8]: 342 ng·h/mL
Activity [10]: 33%
Drug uptake [11]: 88%
Activity [13]: 6%
Activity [14]: 98%
IC50 [15]: 0.023 µM
Activity [16]: 17%
Drug uptake [17]: 98%
Structure (SMILES): O=c1c2c(c1=O)N(CCP(=O)(O)O)CCCN2 [PERZINFOTEL]
ED50 [9]: 35 mg/kg
Activity [12]: Active

remaining at 4 h [18]: 100%
remaining at 4 h [19]: 97.7%
remaining at 4 h [20]: 100%
remaining at 4 h [21]: 94.1%
remaining at 4 h [22]: 100%
Structure (SMILES): CC(C)OC(=O)OCOP(=O)(CCN1CCCNc2c1c(=O)c2=O)OCOC(=O)OC(C)C

Tmax [23]: 0.19 h
t1/2 [24]: > 24 h
t1/2 [25]: 0.87 h
Tmax [26]: 9.14 h
IC50 [15]: 17 µM
Tmax [27]: 14.48 h
t1/2 [28]: > 24 h
Structure (SMILES): O=C(OCOP(=O)(O)CCN1CCCNc2c1c(=O)c2=O)c1ccccc1

Source: ChEMBL document CHEMBL1143386, “Prodrugs of perzinfotel with improved oral bioavailability” (J Med Chem, 2009)
